A short description of series [1]: Selectivity index, ratio of CC50 for Vero cells to MIC90 for Mycobacterium tuberculosis H37Rv isolate SRI. In kind it is functional.
Series [2] relates to Mycobacterium tuberculosis. Nature of the series: Antitubercular activity against Mycobacterium tuberculosis H37Rv isolate ITR after 7 days by luminescence spectrometry. The settings on record: 168 h. In kind it is functional.
Series [3] relates to Mycobacterium tuberculosis. Nature of the series: Antitubercular activity against Mycobacterium tuberculosis H37Rv incubated for 10 days in anaerobic condition followed by 48 hrs incubation in aerobic condition by LORA assay. It is filed as functional.
Another series relates to Vero. Nature of the series: (§1) Cytotoxicity against african green monkey Vero cells after 72 hrs by CellTiterGlo assay. The settings on record: chlorocebus sabaeus, vero, 72 h.
Series [4] concerns Mycobacterium tuberculosis. Nature of the series: Antitubercular activity against Mycobacterium tuberculosis H37Rv isolate SRI after 5 days by resazurin-based microplate assay. In kind it is functional. Particulars: 120 h.
Series [5] relates to Mycobacterium tuberculosis. Nature of the series: Antitubercular activity against p-amino-salicyclic acid-resistant Mycobacterium tuberculosis ATCC 35821 after 5 days by resazurin-based microplate assay. In kind it is functional. The settings on record: ATCC 35821, 120 h. The procedure, abridged:
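Mid-log cultures grown in 7H9 with glycerol, Tween-80 and ADC. Compounds in DMSO were tested two-fold from […] against ~10^5 CFU/mL, 37°C for 5 d. Resazurin was then added for a further 2 d, and fluorescence read at ex 530/em 590 with visual confirmation. MIC was the lowest concentration inhibiting 90% of growth. Final DMSO 0.625%; two-fold variation taken as assay error.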

Series [6] is described as follows: as §1. Particulars: chlorocebus sabaeus, Vero cells.

Values after ≈ are worked out from the molar mass of the structure shown.

In the case of `[O-][n+]1nc(NC2CCC2)[n+]([O-])c2cc3c(cc21)CCC3`, the “Selectivity Index” value in series [1] is listed as 54. The MIC90 in series [2] was determined as 0.96 mg/L (≈ 3.53 µM); in series [3] it was 0.44 mg/L (≈ 1.62 µM); in series [4] it was 0.62 mg/L (≈ 2.28 µM); in series [5], 0.62 mg/L (≈ 2.28 µM). Further, the CC50 with Vero worked out at 34 mg/L (≈ 125 µM).
Regarding `CN(C)c1n[n+]([O-])c2cc3c(cc2[n+]1[O-])CCC3`, the “Selectivity Index” value in series [1] is reported as 13. Besides, the MIC90 in series [2] was determined as 0.3 mg/L (≈ 1.22 µM); in series [3], 1.5 mg/L (≈ 6.09 µM); in series [4] it was 0.62 mg/L (≈ 2.52 µM); in series [5] it was 0.15 mg/L (≈ 0.609 µM). In the series with Vero, this molecule came in with a CC50 of 24 mg/L (≈ 97.5 µM).
With `COCC(C)Nc1n[n+]([O-])c2cc(Cl)ccc2[n+]1[O-]` (configuration not stated), in series [1], the “Selectivity Index” value was 2.1. In addition, the figures for the MIC90 in series [2], in series [3] and in series [4] were 1.4 mg/L (≈ 4.92 µM), 0.78 mg/L (≈ 2.74 µM) and 1.2 mg/L (≈ 4.21 µM), respectively. In series [6], the CC50 at 72 h was determined as 2.6 mg/L (≈ 9.13 µM).
As to `CO[C@H]1/C=C/O[C@@]2(C)Oc3c(C)c(O)c4c(O)c(c(/C=N/N5CCN(C)CC5)c(O)c4c3C2=O)NC(=O)/C(C)=C\C=C\[C@H](C)[C@H](O)[C@@H](C)[C@@H](O)[C@@H](C)[C@H](OC(C)=O)[C@@H]1C` [RIFAMPIN], the “Selectivity Index” value in series [1] is greater than 15000. The MIC90 in series [2] was 0.041 mg/L (≈ 0.0498 µM); in series [3], 2 mg/L (≈ 2.43 µM); in series [4], 0.003 mg/L (≈ 0.00365 µM). The CC50 with Vero is greater than 50 mg/L.
For `[O-][n+]1nc(N[C@@H]2C[C@H]3CC[C@@H]2C3)[n+]([O-])c2ccccc21` the same measures were 5.5, 0.6 mg/L (≈ 2.2 µM), 0.42 mg/L (≈ 1.54 µM), 0.62 mg/L (≈ 2.28 µM) and 3.4 mg/L (≈ 12.5 µM).
Regarding `[O-][n+]1nc(N2CCCC2)[n+]([O-])c2ccccc21`, the “Selectivity Index” value in series [1] is reported as 56. Further, the half-maximal cytotoxic concentration (CC50) in the series on Vero is 17 mg/L (≈ 73.2 µM). For the same molecule, the values for the MIC90 in series [4] and in series [5] were 0.31 mg/L (≈ 1.33 µM) and 0.62 mg/L (≈ 2.67 µM), respectively.
Regarding `CCCC(C)Nc1n[n+]([O-])c2ccccc2[n+]1[O-]` (configuration not stated), the “Selectivity Index” value in series [1] is reported as 5.3. Besides, the MIC90 is 1.9 mg/L (≈ 7.65 µM) in series [2], 0.99 mg/L (≈ 3.99 µM) in series [3] and 5 mg/L (≈ 20.1 µM) in series [4]. Moreover, the CC50 in the series with Vero is 26 mg/L (≈ 105 µM).
Regarding `[O-][n+]1nc(NC2CCCC2)[n+]([O-])c2ccc(F)cc21`, in series [1], the “Selectivity Index” value was found to be 7.3. Also, the MIC90 in series [2] was 0.33 mg/L (≈ 1.25 µM); in series [3], 0.34 mg/L (≈ 1.29 µM); in series [4] it was 0.31 mg/L (≈ 1.17 µM). The same molecule returned a cytotoxic concentration (CC50) with Vero of 2.3 mg/L (≈ 8.7 µM).
In the same order, the values of `[O-][n+]1nc(NC2CCC2)[n+]([O-])c2ccc(Br)cc21` are 24, 0.46 mg/L (≈ 1.48 µM), 0.41 mg/L (≈ 1.32 µM), 0.15 mg/L (≈ 0.482 µM) and 3.8 mg/L (≈ 12.2 µM).
For the molecule `CCNc1n[n+]([O-])c2cccc(C)c2[n+]1[O-]`, in series [1], the “Selectivity Index” value was determined as 36. In addition, the MIC90 was 0.51 mg/L (≈ 2.32 µM) in series [2], 0.48 mg/L (≈ 2.18 µM) in series [3], 0.62 mg/L (≈ 2.82 µM) in series [4] and 0.31 mg/L (≈ 1.41 µM) in series [5]. Further, the CC50 in the series on Vero came to 22 mg/L (≈ 99.9 µM).
Consider `CC(C)(C)Nc1n[n+]([O-])c2ccccc2[n+]1[O-]`, for which the “Selectivity Index” value in series [1] amounted to 6.4. For the same molecule, the MIC90 amounted to 1.9 mg/L (≈ 8.11 µM) in series [2], 0.82 mg/L (≈ 3.5 µM) in series [3], 1.2 mg/L (≈ 5.12 µM) in series [4] and 1.2 mg/L (≈ 5.12 µM) in series [5]. Also, the CC50 in the series with Vero came to 8 mg/L (≈ 34.2 µM).
Take `[O-][n+]1nc(N2CCCCC2)[n+]([O-])c2cc3c(cc21)CCC3`: the “Selectivity Index” value in series [1] is on record as 13. Also, the MIC90 in series [2] amounted to 0.4 mg/L (≈ 1.4 µM); in series [3] it was 0.49 mg/L (≈ 1.71 µM); in series [4], 0.62 mg/L (≈ 2.17 µM); in series [5], 0.31 mg/L (≈ 1.08 µM). In the series on Vero, this molecule came in with a CC50 of 21 mg/L (≈ 73.3 µM).
Turning to `CCNc1n[n+]([O-])c2cc(Br)ccc2[n+]1[O-]`, the “Selectivity Index” value in series [1] is 6.7. Besides, the MIC90 in series [2] was 0.49 mg/L (≈ 1.72 µM); in series [3] it was 0.46 mg/L (≈ 1.61 µM); in series [4], 0.62 mg/L (≈ 2.17 µM). The molecule further yielded a cytotoxic concentration (CC50) with Vero of 4.2 mg/L (≈ 14.7 µM).
Turning to `CN(Cc1ccccc1)c1n[n+]([O-])c2cc3c(cc2[n+]1[O-])CCC3`, the “Selectivity Index” value in series [1] is given as 53. The MIC90 in series [2] was found to be 0.15 mg/L (≈ 0.465 µM); in series [3] it was 0.41 mg/L (≈ 1.27 µM); in series [4], 0.31 mg/L (≈ 0.962 µM); in series [5] it was 0.07 mg/L (≈ 0.217 µM). The same molecule showed a CC50 in the series on Vero of 17 mg/L (≈ 52.7 µM).
Take `[O-][n+]1nc(NC2CCCCC2)[n+]([O-])c2ccc(Cl)cc21`: in series [1], the “Selectivity Index” value is on record as 4.2. In addition, the MIC90 in series [2] is 0.94 mg/L (≈ 3.19 µM); in series [3], 0.63 mg/L (≈ 2.14 µM); in series [4], 0.62 mg/L (≈ 2.1 µM). This molecule also displayed a CC50 with Vero of 2.6 mg/L (≈ 8.82 µM).
In the same order, the values of `O=S1(=O)CCN(c2n[n+]([O-])c3cc4c(cc3[n+]2[O-])CCC4)CC1` are 3.4, 15 mg/L (≈ 44.6 µM), 30 mg/L (≈ 89.2 µM), 5 mg/L (≈ 14.9 µM) and 17 mg/L (≈ 50.5 µM).
With `COCC(C)Nc1n[n+]([O-])c2cc(F)ccc2[n+]1[O-]` (configuration not stated), the “Selectivity Index” value in series [1] is recorded as 1.3. In addition, the MIC90 in series [2] is 2 mg/L (≈ 7.46 µM); in series [3] it was 1.9 mg/L (≈ 7.08 µM); in series [4] it was 5 mg/L (≈ 18.6 µM). It took 6.3 mg/L (≈ 23.5 µM) to reach half-maximal cytotoxicity in series [6] (CC50 at 72 h).
`CCc1n[n+]([O-])c2ccccc2[n+]1[O-]`: the “Selectivity Index” value in series [1] is recorded as 7.6. The results for the MIC90 in series [2], in series [3] and in series [4] were 3.7 mg/L (≈ 19.4 µM), 0.97 mg/L (≈ 5.07 µM) and 5 mg/L (≈ 26.2 µM), respectively. The same molecule had a CC50 in the series with Vero of 38 mg/L (≈ 199 µM).
In the same order, the values of `[O-][n+]1nc(NC2CCCCC2)[n+]([O-])c2ccccc21` are 3.6, 3.8 mg/L (≈ 14.6 µM), 0.75 mg/L (≈ 2.88 µM), 2.5 mg/L (≈ 9.6 µM) and 8.9 mg/L (≈ 34.2 µM).
For `CC(C)CCC(C)Nc1n[n+]([O-])c2ccccc2[n+]1[O-]` (configuration not stated) the same measures were 3.3, 0.52 mg/L (≈ 1.88 µM), 0.38 mg/L (≈ 1.38 µM), 1.2 mg/L (≈ 4.34 µM) and 4.1 mg/L (≈ 14.8 µM).
`[O-][n+]1nc(N[C@@H]2C[C@H]3CC[C@@H]2C3)[n+]([O-])c2cc3c(cc21)CCC3`: in series [1], the “Selectivity Index” value is greater than 41. Further, the MIC90 in series [2] amounted to 0.93 mg/L (≈ 2.98 µM); in series [3], 0.36 mg/L (≈ 1.15 µM); in series [4] it was 1.2 mg/L (≈ 3.84 µM). This molecule also gave a CC50 with Vero greater than 50 mg/L.
As for `CC1CCCCN1c1n[n+]([O-])c2cc3c(cc2[n+]1[O-])CCC3` (configuration not stated), the “Selectivity Index” value in series [1] is greater than 40. For the same molecule, the MIC90 in series [2] stood at 0.66 mg/L (≈ 2.2 µM); in series [3] it was 0.47 mg/L (≈ 1.56 µM); in series [4], 1.2 mg/L (≈ 4 µM); in series [5], 0.62 mg/L (≈ 2.06 µM). This molecule displayed a CC50 with Vero greater than 50 mg/L.
`CN(CCc1ccccc1)c1n[n+]([O-])c2cc3c(cc2[n+]1[O-])CCC3`: the “Selectivity Index” value in series [1] was determined as 130. In addition, the MIC90 in series [2] is 0.24 mg/L (≈ 0.713 µM); in series [3], 0.44 mg/L (≈ 1.31 µM); in series [4], 0.31 mg/L (≈ 0.922 µM); in series [5] it was 0.15 mg/L (≈ 0.446 µM). For the same molecule, in the series with Vero, the 50% cytotoxic concentration (CC50) is 40 mg/L (≈ 119 µM).
On to `Nc1n[n+]([O-])c2ccccc2[n+]1[O-]` [TIRAPAZAMINE], for which, in series [1], the “Selectivity Index” value came to 1.6. The MIC90 was found to be 3.7 mg/L (≈ 20.8 µM) in series [2], 7.3 mg/L (≈ 41 µM) in series [3] and 5 mg/L (≈ 28.1 µM) in series [4]. The molecule also yielded a CC50 in the series with Vero of 8 mg/L (≈ 44.9 µM).
Turning to `CCNc1n[n+]([O-])c2cc(C)c(OC)cc2[n+]1[O-]`, in series [1], the “Selectivity Index” value is on record as greater than 40. For the same molecule, the MIC90 in series [2] came to 3.5 mg/L (≈ 14 µM); in series [3], 2.5 mg/L (≈ 9.99 µM); in series [5] it was 1.2 mg/L (≈ 4.8 µM). Besides, the cytotoxic concentration (CC50) in the series on Vero was greater than 100 mg/L.
For `COc1ccc2c(c1)[n+]([O-])nc(NC1CCC1)[n+]2[O-]`, the “Selectivity Index” value in series [1] is listed as 16. Moreover, the MIC90 in series [2] was 0.96 mg/L (≈ 3.66 µM); in series [3], 0.9 mg/L (≈ 3.43 µM); in series [4], 0.62 mg/L (≈ 2.36 µM). Further, the CC50 with Vero was found to be 9.8 mg/L (≈ 37.4 µM).
For `[O-][n+]1nc(NC2CCC2)[n+]([O-])c2ccccc21` the same measures were 7.1, 0.94 mg/L (≈ 4.05 µM), 0.84 mg/L (≈ 3.62 µM), 1.2 mg/L (≈ 5.17 µM) and 8.9 mg/L (≈ 38.3 µM).
